GRK2 aptamer HTS = human GRK2 inhibition via aptamer displacement; P25098; bead flow cytometry, FAM-aptamer displacement from GRK2; inhibition of aptamer binding, % at 10 µM; 0.59% of 330,000 active; AID 488847;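 active = inhibition of aptamer binding above 40%, roughly 3 SD of noise, on plates passing a quality check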;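 also: median bead fluorescence of bound FAM aptamer so fluorescent compounds give negative values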
procasp7 counter = counter-screen: procaspase-7 (human) activation; recombinant procaspase-7, Ac-DEVD-pNA absorbance 405 nm; D23A/D198A/D206A triple mutant, cannot self-cleave; scale: DMSO 0, 5 µM enzyme 100; activation, % at 8.5 µM; 0.093% of 330,000 active; AID 463210;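 active = percent activation above the screen-wide mean plus 3 SD, cut at about 25% in these data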
Target sequence (P55210 whole entry D23A/D198A/D206A): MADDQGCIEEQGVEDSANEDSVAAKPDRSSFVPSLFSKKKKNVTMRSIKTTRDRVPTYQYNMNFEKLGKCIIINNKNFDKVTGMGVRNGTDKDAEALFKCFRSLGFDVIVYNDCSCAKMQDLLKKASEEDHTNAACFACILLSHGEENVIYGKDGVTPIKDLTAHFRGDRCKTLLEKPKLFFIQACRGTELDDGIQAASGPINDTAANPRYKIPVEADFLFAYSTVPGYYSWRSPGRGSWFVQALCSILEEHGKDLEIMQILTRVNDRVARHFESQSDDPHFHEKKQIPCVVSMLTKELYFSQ
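buffer or medium = Zinc-free HEPES/NaCl buffer, pH 7.4 | material = Procaspase-7 triple mutant (PC-7 D3A) | input = 2 µM procaspase-7 mutant as dispensed | signal = Epi-absorbance of released pNA at 405 nm, two timepoints | timing = 1 h preincubation, 2 h reaction | replicates = singlicate compound testing | evaluation = % activation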
Hep lipid drop = hepatic lipid droplet formation modulation; AML12 mouse hepatocytes, oleate lipid droplets, BODIPY imaging; AID 1656; inhibition, % at 6.5 µM; 0.4% of 240,000 active;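 active = lipid droplet intensity inhibited by at least 50%, with more than 500 cells counted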
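Assay system: AML12 mouse liver cells | Compound: 6.5 µM single-point dosing | Schedule: Overnight exposure | Technique: Fluorescence imaging, 20x objective, two fields per well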
procasp3 activ = activates human procaspase-3; P42574; recombinant procaspase-3 D3A, Ac-DEVD-pNA absorbance 405 nm; activation, % at 8.5 µM; 0.11% of 330,000 active;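 active = activation above the mean of all tested compounds plus 3 SD, cut at about 21% in these data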;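 also: 0% = DMSO alone and 100% = DMSO wells spiked with extra 5 µM PC-3 D3A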
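Technique: 405 nm absorbance of p-nitroaniline, reads at 0 and 120 min; Test system: Procaspase-3 D3A mutant; Incubation: 1 h enzyme-compound preincubation, then 2 h substrate reaction, 25 °C; Repeats: singlicate, each compound tested once; Benchmarks: low control DMSO wells, high control DMSO plus 5 µM PC-3 D3A.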
VLA-4 inh = inhibition in a human VLA-4 binding assay; P13612; inhibition, % (about 7 µM as worked out from the volumes in the protocol); VLA-4 expressing cells, ligand binding flow cytometry; 0.2% of 330,000 active; in the data active = inhibition above about 50%
JMJD2C inh = human JMJD2C demethylase inhibition; 0.069% of 330,000 active; inhibition, % at 2.35 µM; GST-JMJD2C(1-420) H3K9me3 demethylation, DELFIA europium; AID 2099;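 active = more than half of a compound's replicate wells show inhibition beyond 50%, single wells judged on their own value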;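 also: signal counts dimethyl H3K9 product captured on neutravidin plate; 0% = median of DMSO wells and 100% = 0.3 times that DMSO median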
GRK2 CP1 = confirmation of human GRK2 inhibitors displacing RNA aptamer. 4% of 2,000 active. shares compounds with GRK2 aptamer HTS. aptamer displacement, % at 10 µM. bead-bound GRK2, FAM-aptamer displacement, flow cytometry;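 active = aptamer displacement above 40%, near three times the noise of non-fluorescent compounds, on plates passing quality checks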;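 also: negative values mostly reflect intrinsic compound fluorescence rather than true enhancement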
FAM quench CP1 = quenches fluorescent RNA aptamer, GRK2 hit artifact; shares compounds with GRK2 aptamer HTS; Carboxyfluorescein RNA aptamer on beads, flow cytometry quenching; hits give low values; fluorescence response (% of DMSO), % at 10 µM; 2,000 tested, under 10 active; AID 504580;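 active = compounds that quench the bead-bound fluorescent RNA probe, cutting fluorescence to under half of the solvent control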;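 also: counterscreen run without GRK2 so only probe quenching by compound is measured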
GRK2 confirm 2 = confirmation of human GRK2 inhibitors binding RNA aptamer site. shares compounds with GRK2 aptamer HTS. bead-bound GRK2, FAM-aptamer displacement, flow cytometry. inhibition of aptamer binding, % at 10 µM. 360 tested, under 10 active. AID 504782;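 active = inhibition of aptamer binding above 40%, about triple the noise seen with nonglowing compounds, on plates passing quality control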;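 also: negative values mostly come from compounds that fluoresce themselves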
FAM quench CP2 = counter-screen for GRK2 binding hits: quenchers of fluorescent RNA aptamer. shares compounds with GRK2 aptamer HTS. carboxyfluorescein RNA aptamer beads, flow cytometry quenching; hits give low values. fluorescence response vs DMSO, % at 10 µM. 360 tested, under 10 active. AID 588494;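 active = response vs DMSO under 50%, meaning signal dropped by over half, treated as fluorescence quencher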;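 also: labelled aptamer on streptavidin beads without GRK2 as a quench counter-screen; 100% = bead fluorescence of DMSO wells and lower means quenching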
* = called active by the depositor; . = no result given. This is a sample that favours compounds with a hit; in the whole collection about 1.3% have one here.

SMILES	GRK2 aptamer HTS	procasp7 counter	Hep lipid drop	procasp3 activ	VLA-4 inh	JMJD2C inh	GRK2 CP1	FAM quench CP1	others
O=C(Cn1nnc(-c2ccccc2F)n1)N1CCCCC1	1.0	-3.4	.	7.8	-1.6	1.4	.	.
O=[N+]([O-])c1ccc(-c2cn3nc(-c4ccccc4)c(-c4ccccc4)nc3n2)cc1	42.0*	-17.8	11.4	-21.6	4.2	7.8	27.6	106.5
O=C(CCNC(=O)C1CCN(S(=O)(=O)c2ccccc2)CC1)NCCc1ccc(Cl)cc1	0.0	2.6	11.0	-0.9	16.2	10.4	.	.
COc1cc(/C=C2\SC(=S)N(NC(C)=O)C2=O)ccc1OC(=O)c1ccco1	0.0	-2.5	.	-11.8	0.0	1.8	1.8	95.4
CCC(C)NC(=O)c1cn(CC)c2cc(N3CCN(C(=O)c4ccco4)CC3)c(F)cc2c1=O (stereo unspecified)	0.0	1.7	-54.2	-3.2	0.1	13.1	.	.
O=C(N/N=C/c1cn(-c2cccs2)nc1-c1ccccc1)c1ccccc1Br	0.0	0.0	10.8	2.5	-32.9	-7.7	.	.
Cc1cc(NC(=O)CSc2nc(-c3cccs3)cc(C(F)(F)F)n2)no1	45.0*	1.9	13.5	2.9	0.7	2.0	0.6	92.4
O=C(Nc1ccccc1)c1sc(N2CCOCC2)nc1-c1ccccc1	0.0	0.1	1.5	-0.6	11.6	1.2	.	.
COc1ccc(N(C(C)=O)c2nc(C)cc(C)c2C#N)c(OC)c1	2.0	0.3	-3.0	3.0	37.1	-5.1	.	.
COc1cccc(N2CCN(C(=O)CN3C(=O)NC(C)(c4ccc5ccccc5c4)C3=O)CC2)c1 (stereo unspecified)	0.0	3.3	.	2.7	4.9	7.4	.	.
Cc1sc2ncnc(NCCCO)c2c1C	29.0	-7.7	.	1.4	5.9	31.3	-2.3	102.9
CC(C)C(=O)Nc1ccc2c(c1)nc(CCN1CCCCC1)n2C	0.0	0.0	-3.2	7.2	8.8	-19.6	.	.
Cc1ccccc1NC(=O)c1c(C)nc(SCC(=O)OCc2ccccc2)c(C#N)c1-c1ccc(F)cc1	1.0	3.3	4.9	7.6	7.5	16.7	.	.
CCCOc1ccc(C(=O)CCC(=O)OCC(=O)Nc2ccc(Oc3ccccc3)cc2)cc1	4.0	-0.1	-1.6	5.2	1.6	4.9	.	.
Cc1ccc(-c2cn3nc(-c4ccccc4)c(-c4ccccc4)nc3n2)cc1	66.0*	-25.5	17.8	-17.8	-9.0	0.7	3.2	102.8
Cc1ccc2nc(SCC(=O)Nc3nonc3C)[nH]c2c1	0.0	-3.9	7.6	-0.7	-5.8	1.1	.	.
Cc1cc(C)cc(NC(=O)CCCCCN2C(=O)[C@@H]3Cc4ccccc4CN3C2=O)c1	0.0	4.5	-3.9	4.5	12.8	6.6	.	.
CCCN(CC(=O)Nc1ccccc1OC)C(=O)c1ccncc1	0.0	2.9	9.4	-9.4	-3.9	-1.8	.	.
CCN(CC)S(=O)(=O)c1ccc(N2CCOCC2)c(NC(=O)CC23CC4CC(CC(Br)(C4)C2)C3)c1	100.0*	-14.8	-7.2	-7.0	-36.0	-18.4	.	.	GRK2 confirm 2=0.2;FAM quench CP2=96.0
COc1cccc(/C=C/C(=O)OCC(=O)Nc2cc(S(=O)(=O)N3CCOCC3)ccc2C)c1	0.0	5.4	-1.0	-16.6	-15.7	-2.0	.	.
